Assay results taken from ChEMBL document CHEMBL1131084, “3-Alkyl ethers of clocinnamox: delayed long-term mu-antagonists with variable mu efficacy” (J Med Chem, 1998).
The source made the active and inactive calls. The calls are words filed in the database; no cut-off is given here.

Experiments:
[1] = biological target: Kappa-type opioid receptor (Rattus norvegicus, UniProt P34975); assay: In vitro binding affinity against Opioid receptor kappa 1 in rat brain homogenates.; type: tissue-based
Outline: (§1)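 Crude membranes from brain minus cerebellum, homogenized in 50 mM Tris, pH 7.4. Radioligands [3H]DAMGO 2 nM (μ), [3H]DPDPE 1.8 nM (δ), [3H]U69,593 1.1 nM (κ). Nonspecific binding defined with 10 μM naloxone. Compounds from DMSO stock; final DMSO ≤0.1%.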

Mus musculus [2] = organism: Mus musculus; assay: Antinociceptive potency determined by mouse tail withdrawal assay.; type: functional
Outline: (§2)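 Mice, tail withdrawal test in 50 °C water. Ethers dissolved in sterile water containing 16% MeOH and 1% HCl and injected sc. ED50 in mg/kg and % MPE reported; means ± SEM from 6 animals.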

Mu-type opioid receptor = Mu-type opioid receptor (Rattus norvegicus, UniProt P33535); assay: In vitro binding affinity against Opioid receptor mu 1 (DAMGO) opioid receptor in rat brain homogenates.; type: tissue-based; outline: as §1
Chain of Mu-type opioid receptor (P33535 whole entry): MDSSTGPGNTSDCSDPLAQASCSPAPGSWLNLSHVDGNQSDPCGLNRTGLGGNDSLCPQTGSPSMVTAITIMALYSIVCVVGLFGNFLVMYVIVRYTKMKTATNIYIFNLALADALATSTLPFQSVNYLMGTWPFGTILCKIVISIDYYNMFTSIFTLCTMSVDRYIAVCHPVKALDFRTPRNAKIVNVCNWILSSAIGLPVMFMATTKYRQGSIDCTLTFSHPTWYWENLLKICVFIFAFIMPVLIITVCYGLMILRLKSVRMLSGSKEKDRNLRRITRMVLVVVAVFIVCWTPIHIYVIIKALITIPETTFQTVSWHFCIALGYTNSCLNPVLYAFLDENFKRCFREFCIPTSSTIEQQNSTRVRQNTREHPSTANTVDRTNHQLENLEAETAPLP

Mus musculus [3] = organism: Mus musculus; assay: Percent MPE was evaluated in mouse tail withdrawal assay; type: functional; outline: as §2
[4] = biological target: Delta-type opioid receptor (Rattus norvegicus, UniProt P33533); assay: In vitro binding affinity against Opioid receptor delta 1 (DPDPE) in rat brain homogenates.; type: tissue-based; outline: as §1
Chain of Delta-type opioid receptor (P33533 whole entry): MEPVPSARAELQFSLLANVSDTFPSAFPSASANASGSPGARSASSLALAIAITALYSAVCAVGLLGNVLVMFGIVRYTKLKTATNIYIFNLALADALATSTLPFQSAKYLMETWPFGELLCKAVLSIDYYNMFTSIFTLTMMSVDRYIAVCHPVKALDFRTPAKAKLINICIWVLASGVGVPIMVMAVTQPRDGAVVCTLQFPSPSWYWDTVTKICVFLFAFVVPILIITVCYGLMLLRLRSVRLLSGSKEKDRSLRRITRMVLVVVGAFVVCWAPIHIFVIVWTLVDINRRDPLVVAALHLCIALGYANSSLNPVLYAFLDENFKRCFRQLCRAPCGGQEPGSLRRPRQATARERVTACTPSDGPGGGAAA

Mus musculus [5] = assay: Comparison of the antinociceptive agonist/antagonist profile of activity by Phenylquinone-abdominal stretch test.(sc administration); type: functional
Outline: (§3)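 Mice, phenylquinone abdominal stretch, hot plate or tail flick tests. Compounds given sc in distilled water, 5% aqueous DMSO or 5% hydroxypropyl-β-cyclodextrin.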

Mus musculus [6] = assay: Comparison of the antinociceptive agonist/antagonist profile of activity by hot plate test.(sc administration); inactive up to 20 mg/Kg; type: functional, organism-based; outline: as §3
Mus musculus [7] = assay: Comparison of the antinociceptive agonist/antagonist profile of activity by tail flick test (sc administration); inactive up to 30 mg/kg; type: functional, organism-based; design: dose 30 mg/kg; outline: as §3
Mus musculus [8] = assay: Comparison of the antinociceptive agonist/antagonist profile of activity by Tail Flick vs morphine test.(sc administration); type: functional
Mus musculus [9] = assay: Antagonism of morphine antinociceptive ED50 by the compound. Onset and Duration of morphine antagonist action in the mouse tail flick assay at a Pretreatment time of 24 hours.(sc administration); type: functional
Outline: (§4)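 Mice, tail flick test. Ether given sc (vehicle: distilled water, 5% aqueous DMSO or 5% hydroxypropyl-β-cyclodextrin), then morphine; pretreatment intervals from the standard 30 min up to 72 h. Antagonism taken as the shift in morphine antinociceptive ED50.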

Mus musculus [10] = assay: Antagonism of morphine antinociceptive ED50 by the compound. Onset and Duration of morphine antagonist action in the mouse tail flick assay at a Pretreatment time of 72 hours.(sc administration); type: functional; outline: as §4
Mus musculus [11] = assay: Antagonist selectivity after a 24-h pretreatment period, in the mouse abdominal stretch assay using BW373U86 (10 mg/kg) as the agonist.; type: functional, Abdomen
Outline: (§5)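 Mice, acetic acid abdominal stretch assay. Ether 32 mg/kg sc given 24 h beforehand (vehicle sterile water with 16% MeOH and 1% HCl). Agonist (morphine 3.2 mg/kg, BW373U86 10 mg/kg, or bremazocine) given sc 15 min before ip acetic acid. Read-out is % antagonism of the agonist effect.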

Mus musculus [12] = assay: Comparison of the antinociceptive agonist/antagonist profile of activity by tail flick test.(sc administration); type: functional; outline: as §3
Mus musculus [13] = assay: Effect of antagonist (Nor-BNI, 32 mg/kg for a pretreatment time of 24 h) on the inhibition of acetic acid-induced abdominal stretches by the compound (10 mg/kg sc); type: functional, Abdomen
Outline: (§6)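 Mice, acetic acid abdominal stretch assay (stretches induced by ip acetic acid). Ether 10 mg/kg sc, given after a selective antagonist: β-FNA 32 mg/kg at 24 h, naltrindole 10 mg/kg at 15 min, or nor-BNI 32 mg/kg at 24 h beforehand. Read-out is % antagonism.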

Mus musculus [14] = assay: Effect of antagonist (Naltrindole, 10 mg/kg for a pretreatment time of 15 min)on the inhibition of acetic acid-induced abdominal stretches by the compound (10 mg/kg sc); type: functional, Abdomen; outline: as §6
Mus musculus [15] = assay: Effect of antagonist (beta-FNA, 32 mg/kg for a pretreatment time of 24 h) on the inhibition of acetic acid-induced abdominal stretches by the compound (10 mg/kg sc); type: functional, Abdomen; outline: as §6
Mus musculus [16] = organism: Mus musculus; assay: Antagonist selectivity after a 24-h pretreatment period, in the mouse abdominal stretch assay using Bremazocine as the agonist.; type: functional, Abdomen; outline: as §5
Mus musculus [17] = assay: Comparison of the antinociceptive agonist/antagonist profile of activity by Tail Flick vs morphine test.(Inactive up to 30 mg/kg; sc administration); type: functional, organism-based; design: dose 30 mg/kg
Mus musculus [18] = assay: Comparison of the antinociceptive agonist/antagonist profile of activity byhot plate test.(sc administration); type: functional; outline: as §3
Mus musculus [19] = assay: Antagonism of morphine antinociceptive ED50 by the compound. Onset and Duration of morphine antagonist action in the mouse tail flick assay at a Pretreatment time of 36 hours.(sc administration); type: functional; outline: as §4
Mus musculus [20] = assay: Antagonist selectivity after a 24-h pretreatment period, in the mouse abdominal stretch assay using morphine (3.2 mg/kg) as the agonist.; type: functional, Abdomen; outline: as §5
Mus musculus [21] = assay: Antagonism of morphine antinociceptive ED50 by the compound. Onset and Duration of morphine antagonist action in the mouse tail flick assay at a Pretreatment time of 6 hours.(sc administration); type: functional; outline: as §4
Mus musculus [22] = assay: Antagonism of morphine antinociceptive ED50 by the compound. Onset and Duration of morphine antagonist action in the mouse tail flick assay at a Pretreatment time of 2 hr. (30 mg/kg sc administration); type: functional; outline: as §4
Mus musculus [23] = assay: Comparison of the antinociceptive agonist/antagonist profile of activity byhot plate test (sc administration); inactive up to 20 mg/kg.; type: functional, organism-based; design: dose 20 mg/kg; outline: as §3
Mus musculus [24] = assay: Comparison of the antinociceptive agonist/antagonist profile of activity by Tail Flick vs morphine test (sc administration); inactive up to 30 mg/kg; type: functional, organism-based; design: dose 30 mg/kg
Mus musculus [25] = assay: Comparison of the antinociceptive agonist/antagonist profile of activity by hot plate test.(sc administration)
Mus musculus [26] = assay: Comparison of the antinociceptive agonist/antagonist profile of activity by Tail Flick vs morphine test.(sc administration) inactive up to 30 mg/kg; type: functional, organism-based; design: dose 30 mg/kg
Mus musculus [27] = assay: Percent MPE was evaluated in mouse tail withdrawal assay at 32 mg/kg; type: functional; outline: as §2

Chain of Kappa-type opioid receptor (P34975 whole entry): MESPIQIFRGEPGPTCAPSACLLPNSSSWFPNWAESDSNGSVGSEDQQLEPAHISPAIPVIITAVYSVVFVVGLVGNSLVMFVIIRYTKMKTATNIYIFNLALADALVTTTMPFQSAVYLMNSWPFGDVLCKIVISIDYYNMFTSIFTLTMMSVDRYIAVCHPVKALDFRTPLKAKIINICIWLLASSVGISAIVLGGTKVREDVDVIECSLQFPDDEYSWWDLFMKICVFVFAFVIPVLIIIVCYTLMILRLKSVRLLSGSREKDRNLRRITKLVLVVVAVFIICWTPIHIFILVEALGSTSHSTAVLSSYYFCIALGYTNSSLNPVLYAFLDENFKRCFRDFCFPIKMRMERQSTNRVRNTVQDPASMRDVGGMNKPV

Row | SMILES | Ki [1] [nM] | ED50 (Mus musculus [2]) [mg/kg] | Ki (Mu-type opioid receptor) [nM] | MPE (Mus musculus [3]) [%] | Ki [4] [nM] | ED50 (Mus musculus [5]) [mg/kg] | other results
1 | C=CCOc1ccc2c3c1O[C@H]1C(=O)CC[C@@]4(NC(=O)/C=C/c5ccc(Cl)cc5)[C@@H](C2)N(CC2CC2)CC[C@]314 | 17.9 | 11.1 | 8.9 | 100 | 65.4 | – | –
2 | COc1ccc2c3c1O[C@H]1C(=O)CC[C@@]4(NC(=O)/C=C/c5ccc(Cl)cc5)[C@@H](C2)N(CC2CC2)CC[C@]314 | – | – | – | – | – | 0.2 | ED50 (Mus musculus [6]): inactive; ED50 (Mus musculus [7]): inactive; ED50 (Mus musculus [8]): 6 mg/kg
3 | C#CCOc1ccc2c3c1O[C@H]1C(=O)CC[C@@]4(NC(=O)/C=C/c5ccc(Cl)cc5)[C@@H](C2)N(CC2CC2)CC[C@]314 | 19.1 | 6.3 | 1.6 | 100 | 21.3 | 0.3 | AD50 (Mus musculus [9]): 4.06 mg/kg; Antagonism (Mus musculus [10]): 36%; Antagonism (Mus musculus [11]): 38%; ED50 (Mus musculus [12]): 1.2 mg/kg; Antagonism (Mus musculus [13]): 4.8%; Antagonism (Mus musculus [14]): 3.9%; Antagonism (Mus musculus [15]): 100%; Antagonism (Mus musculus [16]): 7%; ED50 (Mus musculus [17]): inactive; ED50 (Mus musculus [18]): 0.3 mg/kg; AD50 (Mus musculus [19]): 3.02 mg/kg; Antagonism (Mus musculus [20]): 96%; AD50 (Mus musculus [21]): 14.11 mg/kg; Antagonism (Mus musculus [22]): 17%
4 | O=C(/C=C/c1ccc(Cl)cc1)N[C@@]12CCC(=O)[C@@H]3Oc4c(OCC5CC5)ccc5c4[C@@]31CCN(CC1CC1)[C@@H]2C5 | 131 | – | 7.6 | – | 56.5 | 6.7 | AD50 (Mus musculus [9]): 3.41 mg/kg; AD50 (Mus musculus [10]): 11.39 mg/kg; Antagonism (Mus musculus [11]): 0%; ED50 (Mus musculus [7]): inactive; ED50 (Mus musculus [23]): inactive; Antagonism (Mus musculus [16]): 19%; ED50 (Mus musculus [24]): inactive; AD50 (Mus musculus [19]): 6.82 mg/kg; Antagonism (Mus musculus [20]): 100%; AD50 (Mus musculus [21]): 0.97 mg/kg; Antagonism (Mus musculus [22]): 57%
5 | CN1CC[C@]23c4c5ccc(O)c4O[C@H]2[C@@H](O)C=C[C@H]3[C@H]1C5 [MORPHINE] | – | 17.9 | – | 100 | – | – | ED50 (Mus musculus [25]): 0.9 mg/kg; ED50 (Mus musculus [26]): inactive
6 | N#CCOc1ccc2c3c1O[C@H]1C(=O)CC[C@@]4(NC(=O)/C=C/c5ccc(Cl)cc5)[C@@H](C2)N(CC2CC2)CC[C@]314 | 18 | 20.8 | 12.4 | 78 | 89.5 | – | –
7 | CCCOc1ccc2c3c1O[C@H]1C(=O)CC[C@@]4(NC(=O)/C=C/c5ccc(Cl)cc5)[C@@H](C2)N(CC2CC2)CC[C@]314 | 19.1 | – | 24.6 | – | 82.6 | – | MPE (Mus musculus [27]): 35%
8 | CC(C)Oc1ccc2c3c1O[C@H]1C(=O)CC[C@@]4(NC(=O)/C=C/c5ccc(Cl)cc5)[C@@H](C2)N(CC2CC2)CC[C@]314 | 14.9 | – | 59.8 | – | 96.4 | – | –
9 | COC(=O)COc1ccc2c3c1O[C@H]1C(=O)CC[C@@]4(NC(=O)/C=C/c5ccc(Cl)cc5)[C@@H](C2)N(CC2CC2)CC[C@]314 | 95.4 | – | 7.6 | – | 24.8 | – | –
10 | O=C(/C=C/c1ccc(Cl)cc1)N[C@@]12CCC(=O)[C@@H]3Oc4c(O)ccc5c4[C@@]31CCN(CC1CC1)[C@@H]2C5 [CLOCINNAMOX] | 5.4 | – | 9 | – | 12.5 | – | –
